Beta apoptosis = inhibitors of cytokine-induced beta cell apoptosis, primary screen, luminescence; INS-1E cytokine-induced death, ATP luminescence, 48 h; percent of positive-control rescue, neutral wells zero; protection from apoptosis, % (no concentration beside the values); 300,000 tested, 0.8% active;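 active = Every replicate reaches about 75%, or at least half do and their mean reaches it too, limit read from the data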;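 note: 0% = cytokine-treated negative control wells and 100% = positive control rescue; higher means more ATP so stronger rescue from cytokine killing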
CSC inhib = cancer stem cell viability inhibitors, primary screen, luminescence | cancer stem cell-like cells viability | inhibition, % at 7.5 µM | 300,000 tested, 1.1% active; in the data active = inhibition above about 75%; tested in HMLE shEcad cells
Mdm2-MdmX inh = inhibitors of human Mdm2-MdmX association, primary screen, cell-based, luminescence, split luciferase, SaOS-2, uHTS | Protein Mdm4 (Homo sapiens) + E3 ubiquitin-protein ligase Mdm2 (Homo sapiens), … | SaOS-2 split-luciferase Mdm2/MdmX complementation | inhibition, % at 8 µM | 330,000 tested, 3% active;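 active = inhibition of at least 50% at 8 µM in the primary screen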
Target sequence (O15151 whole entry, looked up): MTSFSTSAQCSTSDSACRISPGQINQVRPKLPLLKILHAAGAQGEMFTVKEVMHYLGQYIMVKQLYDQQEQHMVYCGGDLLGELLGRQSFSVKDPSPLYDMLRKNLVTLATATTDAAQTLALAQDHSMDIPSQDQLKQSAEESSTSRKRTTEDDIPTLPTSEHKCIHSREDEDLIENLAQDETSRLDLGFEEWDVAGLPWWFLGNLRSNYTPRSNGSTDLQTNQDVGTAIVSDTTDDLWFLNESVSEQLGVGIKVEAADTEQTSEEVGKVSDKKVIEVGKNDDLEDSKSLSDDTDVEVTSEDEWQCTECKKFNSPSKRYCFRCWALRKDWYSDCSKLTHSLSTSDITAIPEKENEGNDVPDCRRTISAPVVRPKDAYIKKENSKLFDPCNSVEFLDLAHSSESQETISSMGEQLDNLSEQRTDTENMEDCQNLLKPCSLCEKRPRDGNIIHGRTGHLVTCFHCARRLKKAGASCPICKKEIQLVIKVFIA
Target sequence (Q00987 whole entry, looked up): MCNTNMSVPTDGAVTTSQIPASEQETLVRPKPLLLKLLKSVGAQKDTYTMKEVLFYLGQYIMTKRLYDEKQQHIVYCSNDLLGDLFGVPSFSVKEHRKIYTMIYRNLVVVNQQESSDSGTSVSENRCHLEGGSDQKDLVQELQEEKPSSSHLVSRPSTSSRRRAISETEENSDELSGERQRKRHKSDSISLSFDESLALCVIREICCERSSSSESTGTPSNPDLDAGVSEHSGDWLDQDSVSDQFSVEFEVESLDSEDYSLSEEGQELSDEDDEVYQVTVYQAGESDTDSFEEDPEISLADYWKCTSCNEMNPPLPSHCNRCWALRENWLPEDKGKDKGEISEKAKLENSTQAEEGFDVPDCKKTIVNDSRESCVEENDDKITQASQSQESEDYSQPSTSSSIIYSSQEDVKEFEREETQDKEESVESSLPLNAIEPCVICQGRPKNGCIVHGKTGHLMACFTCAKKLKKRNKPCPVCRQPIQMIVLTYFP
SKKanGAS inh = S. pyogenes SKKanGAS growth inhibitors in kanamycin, primary screen, streptokinase expression inhibitor project, SKKanGAS strain, BacTiter-Glo luminescence. 300,000 tested, 1.3% active. inhibition, % at 7.5 µM. 6 h. AID 1662, 2009;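 active = mean replicate score, as percent of positive control median, at least 50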;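 note: strain carries kanamycin resistance gene driven by streptokinase promoter and grows in 40 µg/ml kanamycin; loss of luminescence reflects streptokinase promoter inhibition or plain growth inhibition; 0% = median of DMSO wells and 100% = positive control at its reference dose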
T cruzi repl = inhibitors of intracellular T. cruzi growth, primary screen, luminescence, NIH3T3 host cells. inhibition, % (no concentration beside the values). 300,000 tested, 1.4% active. AID 1885, 2009. T. cruzi beta-gal in NIH3T3, 90 h;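 active = mean inhibition across valid replicates above about 55%, limit read from the data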;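 note: signal also drops with host cell toxicity which is not excluded here; 0% = plate median of DMSO wells and 100% = zero luminescence signal; higher percent means less beta-gal luminescence so fewer parasites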
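System: Mouse NIH/3T3 fibroblasts infected with β-gal-expressing T. cruzi Tulahuen C4 | Quantity: NIH/3T3 cells, 5,000 per well | Reagent: 5000 reporter trypomastigotes per well | Dosing: Compound pinned at 50 nL/well, DMSO | Schedule: 3 h host attachment, then at least 90 h co-culture | Detection: GalScreen luminescence, 60 min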
Calb FLC = C. albicans growth inhibition with fluconazole, primary screen, CaCi-2 strain, Alamar Blue fluorescence | AID 1979, 2009 | growth inhibition, % (no concentration beside the values) | 300,000 tested, 0.57% active | C. albicans CaCi-2 (fluconazole-resistant clinical isolate) + fluconazole, 48 h;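 active = growth inhibition above about 58% in most replicates, limit read from the data, passing the limit was not always enough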;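 note: all wells also contain fluconazole at 8 µg/ml as a sub-toxic cotreatment; 0% = median of DMSO wells and 100% = median of geldanamycin control wells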
Mdm2 MdmX conf = Mdm2-MdmX complex disruptors, retested hits, confirmation, luminescence, single concentration; shares compounds with Mdm2-MdmX inh; Mdm2-MdmX binding, luminescent assay; inhibition, % at 8 µM; 10,000 tested, 55% active; AID 489028, 2010; in the data active = inhibition above about 40%
Full FLuc ctr = full-length luciferase signal inhibition, confirmation, counter-screen for Mdm2/MdmX interaction inhibitor project, cell-based, single concentration, SaOS-2; 6,200 tested, 77% active; inhibition, % at 8 µM; shares compounds with Mdm2-MdmX inh; SaOS-2 full-length luciferase counterscreen, luminescence;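 active = mean inhibition at 8 µM reaching about 37%, which flags the compound as non-specific, limit read from the data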;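 note: p53-null SaOS-2 cells with luciferase driven by a doxycycline-inducible promoter; compound on cells about two nights before reading with doxycycline added after day one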
* marks the source's active call; other numbers are inactive results. This is a sample that favours compounds with a hit; in the whole collection about 5.7% have one here.

Screening Cc1cccc(NC(=O)CSc2nc3ccccc3nc2N2CCCCC2)c1 returned Beta apoptosis 4, CSC inhib 43, Mdm2-MdmX inh 96*, SKKanGAS inh 5, T cruzi repl 19, Calb FLC -5, Mdm2 MdmX conf 44* and Full FLuc ctr 102*.
COc1ccccc1N(Cc1ccccc1)S(=O)(=O)c1cccc(C(=O)Nc2cc(C)ccn2)c1 was read as Beta apoptosis -13, CSC inhib 32, Mdm2-MdmX inh 68*, SKKanGAS inh 9, T cruzi repl 44, Calb FLC -2, Mdm2 MdmX conf 56* and Full FLuc ctr 160*.
O=C(NC1CCCC1)C(c1ccc(F)cc1)N(Cc1ccccc1Cl)C(=O)CCl (configuration not stated) was read as Beta apoptosis -6, CSC inhib 7, Mdm2-MdmX inh 55*, SKKanGAS inh -4, T cruzi repl -10, Calb FLC -1 and Mdm2 MdmX conf 20.
For Cc1ccc(NC(=O)COc2ccc(C(=O)c3ccccc3)cc2)c(O)c1 the results were Beta apoptosis -14, CSC inhib 2, Mdm2-MdmX inh 28, SKKanGAS inh 11, T cruzi repl -4 and Calb FLC 19.
CC(=O)NC1=C(NC2CCS(=O)(=O)C2)C(=O)c2ccccc2C1=O (configuration not stated) was read as Beta apoptosis 53, CSC inhib -23, Mdm2-MdmX inh 2, SKKanGAS inh 8, T cruzi repl -18 and Calb FLC 23.
`Cn1nnnc1Sc1ncnc2scc(-c3cccc4ccccc34)c12` gave Beta apoptosis -2, Mdm2-MdmX inh 97*, Mdm2 MdmX conf 55* and Full FLuc ctr 22.
`Oc1ccccc1-c1nc(NCc2ccccc2)c2ccccc2n1` gave Beta apoptosis -5, CSC inhib 29, Mdm2-MdmX inh 56*, SKKanGAS inh -3, T cruzi repl 11, Calb FLC -14 and Mdm2 MdmX conf 33.
For Cc1cc(OCCOc2cccc3cccnc23)cc(C)c1Cl the results were Beta apoptosis -10, CSC inhib 2, Mdm2-MdmX inh 7, SKKanGAS inh 6, T cruzi repl 5 and Calb FLC -5.
COc1ccc(OCc2nnc(SCC(=O)Nc3ccccc3C#N)o2)cc1 was read as Beta apoptosis 1, CSC inhib 8, Mdm2-MdmX inh 9, SKKanGAS inh 1, T cruzi repl 1 and Calb FLC 7.
For Brc1ccc2ncnc(NCc3ccco3)c2c1 the results were Beta apoptosis 3, CSC inhib 3, Mdm2-MdmX inh 57*, SKKanGAS inh 13, T cruzi repl 14, Calb FLC 8 and Mdm2 MdmX conf 22.
`CCCCCOc1ccc(C(O)C(CN2CCOCC2)c2ccccc2)cc1` (configuration not stated) gave Beta apoptosis -2, CSC inhib 10, Mdm2-MdmX inh 14, SKKanGAS inh 3, T cruzi repl -8 and Calb FLC -29.
For COc1cccc(/C=C2\SC(=S)N(CCCC(=O)N3CCCCC3)C2=O)c1 the results were Beta apoptosis -51, CSC inhib 8, Mdm2-MdmX inh 88*, SKKanGAS inh 0, T cruzi repl -5, Calb FLC -1, Mdm2 MdmX conf 62* and Full FLuc ctr 23.
